test: Toxicity liver stage against HepG2, at 10uM; type: cell-based; design: test concentration 10 uM, cell line HepG2-A16-CD81EGFP; settings: human, HepG2-A16-CD81EGFP cells; read-out: INHIBITION
In short: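 Uninfected HepG2-A16-CD81EGFP cells, 3 × 10^3 per well, 1536-well, plated on prespotted compound at 10 μM final, parasite-free screening media added to match infected plates; puromycin 10 μM positive, DMSO 0.5% negative; run in parallel with 48 h PbLuc assay at 37 °C, 5% CO2; viability by CellTiter-Glo luminescence, normalized to controls.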

| Compound | cytotoxicity at 10 µM |
| --- | --- |
| Cc1nn(Cc2ccc(F)cc2)c2[nH]nc(N)c12 | 1.11% |
| O=C([C@@H]1CCCN1c1nccc(Nc2ccccc2)n1)N1CCCCC1 | 0.325% |
| CCCc1nc2c(c(C)c(C)n2Cc2ccncc2)c(N)c1CC | 14.3% |
| COCCn1ccc2c(C(=O)Nc3nc4c(s3)CCC4)cccc21 | 1.82% |
| Cc1cc(CN2CCC(CNS(=O)(=O)c3ccc(Br)s3)CC2)c(C)o1 | -2.72% |
| CN(C)c1cnnc(N2CCN(C(=O)CCC3CCCCC3)CC2)c1 | -1.65% |
| COC(=O)CCC(=O)N1CCc2nc(C(=O)N(C)C)sc2CC1 | 18.7% |
| CC1N(C)C(=O)COC12CCN(C(=O)Cc1ccsc1)CC2 (stereo not given) | 2.81% |
| COCCO[C@H]1CCN(c2cc(OC)ncn2)[C@H]1Cc1cnn(C)c1 | -133% |
| c1coc(CN2CCc3ncnc(C4CCOC4)c3CC2)c1 (stereo not given) | 10.2% |
| COC(=O)c1ccc(C2SCC(=O)Nc3ccsc32)cc1 (stereo not given) | -6.79% |
| COc1ccc(Cn2c(=O)n(C)c(=O)c3sccc32)cc1 | 24.2% |
| COc1ccc(-n2nnnc2C(C)(C)Nc2ccc(C)cc2C)cc1 | 52.4% |
| CSCc1cccc(S(=O)(=O)NCc2cnn(C)c2C)c1 | 13.7% |
| Cc1nn(C)c2c(NCc3ccccc3F)nc(C3CC3)nc12 | 15.5% |
| CC1CCCN(c2ncc(-c3ccccc3F)c(-c3nccn3C)n2)C1 (stereo not given) | 26.8% |
| CCOc1cc([C@H]2N[C@@H](c3nc(C)cs3)Cc3ccsc32)ccc1OC | 24.3% |
| CNC(=O)c1sc2ccccc2c1C1CCN(c2cc(C)nc(C)n2)C1 (stereo not given) | 10.8% |
| CCN(CC)S(=O)(=O)N1CCCC1c1cccc(Nc2ncc(C)s2)n1 (stereo not given) | -39.3% |
| CC(=O)N1CCCC(c2nc(N(C)C)ncc2-c2cccc(F)c2)C1 (stereo not given) | -34.8% |
| Cc1ccc(S(=O)(=O)N2C[C@H]3C[C@H](NC(=O)c4cnn(C)c4)[C@H]3C2)cc1 | 76.4% |
| COc1ccccc1CNc1ncc(-c2cc(C)no2)c(C(C)C)n1 | 8.49% |

| Compound | cytotoxicity at 10 µM |
| --- | --- |
| CCc1c(C)nc2cc(C3CCN(Cc4cccc(F)c4)C3)nn2c1O (stereo not given) | -6.43% |
| Cc1cc(-c2cnc(NC3CCCC3)nc2-c2ccoc2C)on1 | 45.7% |
| O=C(c1csc(I)c1)N1CCc2c(ncn2C2CC2)C1 | 7.21% |
| O=C(CSCCN1CCOCC1)N1CCc2ccccc2C1 | -6.58% |
| Cc1nccn1-c1ccc(CNS(=O)(=O)N2CCC(C)CC2)cn1 | 1.28% |
| Fc1cccc(C(NCc2ncc[nH]2)c2ccccc2)c1 (stereo not given) | 1.35% |
| Cc1ncsc1COC(=O)c1cccc2c1OCCO2 | 1.37% |
| COc1ncnc(N)c1CNCCc1ccccc1 | -3.15% |
| CS(=O)(=O)NC1CCN(Cc2coc(-c3ccc(Cl)cc3)n2)CC1 | -41.9% |
| CC(NC(=O)NC1CCN(Cc2ccncc2)CC1)c1ccc(F)cc1 (stereo not given) | 7.9% |
| CC(C)Sc1ccc(C(C)Nc2nc3c(cnn3C)c(=O)[nH]2)cc1 (stereo not given) | 21.4% |
| CC(C)n1nc2c(cc1=O)CN(Cc1nc(-c3ccoc3)no1)CC2 | 10.2% |
| Cc1noc(C)c1CN(C)Cc1csc(-c2ccc(F)cc2)n1 | 27.8% |
| Cc1cc(CNCC2(O)CCOCC2)ccc1F | 6.71% |
| O=C1CCC(=O)N1CCN1CCN(c2cc(F)ccc2F)CC1 | 9.44% |
| Cc1ccc(S(=O)(=O)NCCNC(=O)c2cncnc2C)cc1 | -1.51% |
| COc1cc(C(C)NCc2scnc2C)ccc1SC(F)F (stereo not given) | 36.8% |
| CC(C)Oc1ncc(C(=O)N2CCc3ccc(O)cc3C2)cc1Cl | 1.61% |
| Cc1noc(C)c1CNC(=O)N(C1CC1)C(C)c1ccco1 (stereo not given) | 5.68% |
| CCCNC(=O)CCNC1CSCCc2ccccc21 (stereo not given) | -0.421% |
| CCC(C)(NCC(=O)NC(C)C)c1nc(C)cs1 (stereo not given) | -2.06% |
| O=C(NCC1(CO)CC1)c1nnn(-c2ccc(F)cc2)c1C1CC1 | -1.06% |

| Compound | cytotoxicity at 10 µM |
| --- | --- |
| CCN(C(=O)CN1CCCC1Cc1ccccc1)c1ccccc1 (stereo not given) | 0.686% |
| Cc1cccc(NC(=O)[C@@H]2CCCN2CC(=O)Nc2ccccc2)n1 | 2.45% |
| O=C(Nc1ccc(OCc2cccc(F)c2)c(F)c1)C1COCCO1 (stereo not given) | 74.4% |
| COc1ccc(NC(C)C(=O)N2CCCC2)cn1 (stereo not given) | -4.96% |
| Cc1ncccc1C(=O)NC1(c2cccc(F)c2)CCOCC1 | 10.3% |
| CC(=O)c1c(F)cccc1N1CCC(NS(=O)(=O)c2ccccc2)CC1 | 53.4% |
| CCN(CC)c1ccc(NS(=O)(=O)c2cccnc2)cn1 | 3.8% |
| Cc1cnc(CN2CCN(c3nc(C)cs3)C(C)C2)cn1 (stereo not given) | 2.74% |
| CCS(=O)(=O)c1ccc2c(c1)OCCO2 | -1.38% |
| COc1ccc(C(=O)N(c2ccc(OC)c(F)c2)C(C)C)cn1 | -1.94% |
| COc1cccc(CNc2cc(C)nc(-c3ccncc3)n2)c1O | 59.1% |
| COCCN(C)c1ccc(NCc2cscn2)nc1 | 0.513% |
| CN(C(=O)Cc1coc(-c2ccccc2)n1)C1(C#N)CCC1 | 6.41% |
| OC(COCc1cccs1)Cn1cc(Cl)cn1 (stereo not given) | -0.574% |
| Cc1cc(NCC2CCN(c3ccccc3)C2)n2ncnc2n1 (stereo not given) | 67% |
| Cc1cc(C(=O)NCCN2CCCCCC2)nn1C(C)(C)C | 2.45% |
| CCN1CCCN(C(=O)c2ccc(NC(=O)CC(C)C)c(C)c2)CC1 | -8.04% |
| COc1ccccc1CC(=O)NCc1ccnc(NC2CC2)c1 | -4.06% |
| CCc1cc(NCc2ccc(-n3cncn3)c(C)c2)n(C)n1 | -52.6% |
| CC(=O)Nc1sccc1C(=O)C(C)(C)C | -44.7% |
| Brc1cc2c(cc1CN1CCC(N3CCCCC3)CC1)OCCO2 | 50.1% |
| COc1ccc(CN2CCC3(CC(C(=O)NCC(C)C)=NO3)C2)cc1 (stereo not given) | 11% |

| Compound | cytotoxicity at 10 µM |
| --- | --- |
| O=C(OCc1ccccc1)N1CC[C@H]2CC(CO)O[C@@H]2C1 (stereo not given in full) | -97.7% |
| c1ccc(COCC2CN(Cc3ccsc3)Cc3nccn3C2)nc1 (stereo not given) | -69.6% |
| NCCSc1nccc(-c2cnc(C3CC3)nc2-c2ccco2)n1 | -7.19% |
| Cc1ccc(-c2cn[nH]c2C2CCCN(c3cc(N)ncn3)C2)cc1 (stereo not given) | 55.4% |
| CSCC(C)NCc1ccc2[nH]c(C)c(C)c2c1 (stereo not given) | -0.369% |
| O=C(NCCC1CCCCO1)c1coc(COc2ccc(F)cc2)n1 (stereo not given) | 1.1% |
| Cc1cnc(N2Cc3cnn(Cc4ccc(F)cc4)c3C2)nc1N(C)C | 6.02% |
| Cc1nc[nH]c1CN1CCCN(c2nc3ccccc3s2)CC1 | 33% |
| COC[C@H]1CCCN1c1nccc(-c2cnn(-c3ccccc3C)c2)n1 | 8.63% |
| Nc1nccc(N2CCC(c3cc(Cc4ccccc4)n[nH]3)CC2)n1 | 38.9% |
| CNc1cc(C)nc(NCc2cc(C)cc3c(C)c(C)[nH]c23)n1 | -29% |
| COc1cc(Cl)cc(CN2CCCC(N3CCCC3)C2)c1OC (stereo not given) | -3.88% |
| O=C1Nc2ccccc2NC12CCN(c1cccc(C(F)(F)F)n1)CC2 | 2.31% |
| CCc1nccn1CCNC1CCN(c2nc3ccc(Cl)cc3s2)CC1 | 28.8% |
| O=C(CCN1CCCCO1)NCc1cn2c(n1)SCC2 | 6.49% |
| CCCN1CCCC2(CCN(c3nc(C)nc4ccsc34)C2)C1=O (stereo not given) | 17.4% |
| c1nc(NCc2cc3n(n2)CCN(C2CCCCC2)C3)c2nc[nH]c2n1 | 24.2% |
| COc1cccc(OC)c1CN1CC(=O)N(c2ccc(C)cc2)CC1C (stereo not given) | 1.64% |
| Nc1nc2c(c(NC(Cn3cccn3)c3ccccc3)n1)CCNCC2 (stereo not given) | -12.3% |
| O=C(CN1CCOCC1)N(c1ccccc1)c1ccccc1 | -11.8% |
| CNC(=O)c1cn2cc(-c3cccc(Cl)c3)n(CC=C(C)C)c(=O)c2n1 | -52.8% |
| O=C(CCC1CCCN(C(=O)CCc2ccc(F)c(F)c2)C1)NC1CC1 (stereo not given) | 2.49% |

| Compound | cytotoxicity at 10 µM |
| --- | --- |
| COc1ccccc1CN1C(=O)O[C@@H]2CN(C(C)C)C[C@@H]21 | 3.99% |
| Fc1cccc(OC2CCN(CCn3cc4ccccc4n3)CC2)c1 | 8.33% |
| CCC[C@H]1CN(S(=O)(=O)N(C)Cc2ccccc2)C[C@@H]1N | -138% |
| O=S(=O)(c1ccccc1Cl)N1CCc2nc(C3CCNCC3)ncc2C1 | 14.2% |
| CN(C)c1ccc(NC(=O)NCC2CCOC2)cn1 (stereo not given) | -6.8% |
| O=C(C1CC1)N1CCN(Cc2coc(-c3ccc(Cl)cc3)n2)CC1 | 17.3% |
| CSc1ccc(CNC(c2ccccc2)c2nccn2C)cc1 (stereo not given) | 2.39% |
| CC(=O)Nc1nc(C(=O)Nc2ccc(N3CCCCC3)nc2)cs1 | 9.46% |
| CCCc1ccc(C(=O)N2Cc3c(Cn4ccnc4)nn(C)c3C2)cc1 | -73% |
| CN(Cc1cccnc1)C[C@@H]1OC[C@H]2CN(C(=O)C3CC3)CC[C@H]21 | -136% |
| COCCN1C[C@H]2CCC[C@@H](CNc3ncccn3)[C@H]2C1 | -112% |
| CC(=O)NCc1nnc2n1CCN(Cc1cccs1)C2 | -149% |
| Fc1cnc(N2C[C@H]3CCC[C@@]3(COc3ccccn3)C2)nc1 | 15.6% |
| c1cnn(C[C@@H]2C[C@@H]3CN(CC4CC4)CC[C@@H]3N2c2nccs2)c1 | 9.1% |
| COCC1CC2(CCN(C(C)=O)CC2)CN1Cc1csc(C)n1 (stereo not given) | 9.19% |
| O=C(C[C@@H]1COC[C@H]2CN(CC3CCOCC3)C[C@@H]12)N1CCCCO1 | 7.49% |
| CC(C)CCN1C2(CCN(Cc3nccs3)C2)c2ccccc2S1(=O)=O (stereo not given) | -65% |
| c1cncc(COCC2CC[C@H]3[C@H](CCN3CC3CCOCC3)O2)c1 (stereo not given in full) | -71.4% |
| CN(C)C(=O)CC1CC2(CCN(Cc3ccco3)CC2)c2ccccc21 (stereo not given) | -11.3% |
| COc1c(CNC2CCSc3ccc(F)cc32)c(C)nn1C (stereo not given) | 32.8% |
| O=C1CO[C@@H]2CN(CC3CC3)C[C@H]2N1Cc1cccc(F)c1 | -69.9% |
| O=C(c1ccco1)N1CCCC2(CN(Cc3ccsc3)CCO2)C1 (stereo not given) | -2.37% |
